According to ChEMBL document CHEMBL4152337, “Novel indolo-sophoridinic scaffold as Topo I inhibitors: Design, synthesis and biological evaluation as anticancer agents” (Eur J Med Chem, 2018):
Activity calls are given as the source filed them. The calls are words filed in the database; no cut-off is given here.

Tests used:
HepG2 [1] = experiment: Antitumor activity against human HepG2 cells xenografted in BALB/C nude mouse assessed as tumor weight at 40 mg/kg, ip treated twice per week for 25 days (reference value: 0.84 +/- 0.09 g); assay type: functional
Summary of the method: (§1)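 Female BALB/c nude mice, 5–6 weeks old, with subcutaneous flank xenografts of 8 × 10⁶ HepG2 cells. Randomized when tumors reached ~150–200 mm³. Dosed ip twice weekly for 25 days at 40 mg/kg; vehicle was saline with 10% DMSO (n = 6 vehicle, n = 5 per treated group). Caliper measurements every other day, volume = 0.5 × L × W². Tumors excised and weighed at end. Mean ± SD; t-test versus vehicle.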

Mus musculus = experiment: Toxicity against BALB/C nude mouse xenografted with human HepG2 cells assessed as body weight loss at 40 mg/kg, ip treated twice per week measured at day 19 post dose; assay type: organism-based; details: in vivo
Summary of the method: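 HepG2 subcutaneous xenografts (8 × 10⁶ cells, flank) in female BALB/c nude mice aged 5–6 weeks. At ~150–200 mm³ tumors, ip dosing at 40 mg/kg twice weekly for 25 days; vehicle was saline with 10% DMSO. Body weight tracked every other day from day 1 to day 25. Mean ± SD; t-test versus vehicle.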

HepG2 [2] = experiment: Antitumor activity against human HepG2 cells xenografted in BALB/C nude mouse assessed as tumor growth at 40 mg/kg, ip treated twice per week for 25 days relative to control; assay type: functional; summary of the method: as §1
HepG2 [3] = experiment: Antitumor activity against human HepG2 cells xenografted in BALB/C nude mouse assessed as tumor volume at 40 mg/kg, ip treated twice per week for 25 days (reference value: 1185.78 +/- 137.44 mm3); assay type: functional
HepG2 [4] = experiment: Cell cycle arrest in human HepG2 cells accumulation at S phase at 1 uM after 24 hrs by propidium iodide staining-based flow cytometric analysis (reference value: 45.44%); assay type: functional
Summary of the method: (§2)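 HepG2 seeded at 2 × 10⁵ cells/well in DMEM + 10% FBS. Treated 24 h at 1, 2.5 or 5 µM. Fixed overnight in cold 75% ethanol at 4 °C, RNase-treated 30 min at 37 °C, then propidium iodide-stained 30 min in the dark. Analysed by flow cytometry. Mean ± SD; representative of three independent experiments.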

HepG2 [5] = experiment: Cytotoxicity against human HepG2 cells assessed as reduction in cell viability after 48 hrs by MTT assay; assay type: functional, cell-based; details: HepG2, 48 h
Summary of the method: (§3)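 Cells at 3–4 × 10⁴/mL in DMEM + 10% FBS, pre-incubated 24 h in 5% CO₂. Then exposed 48 h to serial dilutions at 1, 5, 10, 20 and 50 µM; final DMSO <0.1%. MTT (5 mg/mL solution) added for 4 h at 37 °C, supernatant removed, formazan dissolved in DMSO, colorimetric read-out.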

[6] = molecular target: T1, DNA topoisomerase 1 (Homo sapiens) (UniProt P11387); experiment: Inhibition of recombinant human topoisomerase-1-mediated relaxation of supercoiled pBR322 DNA at 500 uM after 30 mins by ethidium bromide staining based assay
T1 sequence (whole entry): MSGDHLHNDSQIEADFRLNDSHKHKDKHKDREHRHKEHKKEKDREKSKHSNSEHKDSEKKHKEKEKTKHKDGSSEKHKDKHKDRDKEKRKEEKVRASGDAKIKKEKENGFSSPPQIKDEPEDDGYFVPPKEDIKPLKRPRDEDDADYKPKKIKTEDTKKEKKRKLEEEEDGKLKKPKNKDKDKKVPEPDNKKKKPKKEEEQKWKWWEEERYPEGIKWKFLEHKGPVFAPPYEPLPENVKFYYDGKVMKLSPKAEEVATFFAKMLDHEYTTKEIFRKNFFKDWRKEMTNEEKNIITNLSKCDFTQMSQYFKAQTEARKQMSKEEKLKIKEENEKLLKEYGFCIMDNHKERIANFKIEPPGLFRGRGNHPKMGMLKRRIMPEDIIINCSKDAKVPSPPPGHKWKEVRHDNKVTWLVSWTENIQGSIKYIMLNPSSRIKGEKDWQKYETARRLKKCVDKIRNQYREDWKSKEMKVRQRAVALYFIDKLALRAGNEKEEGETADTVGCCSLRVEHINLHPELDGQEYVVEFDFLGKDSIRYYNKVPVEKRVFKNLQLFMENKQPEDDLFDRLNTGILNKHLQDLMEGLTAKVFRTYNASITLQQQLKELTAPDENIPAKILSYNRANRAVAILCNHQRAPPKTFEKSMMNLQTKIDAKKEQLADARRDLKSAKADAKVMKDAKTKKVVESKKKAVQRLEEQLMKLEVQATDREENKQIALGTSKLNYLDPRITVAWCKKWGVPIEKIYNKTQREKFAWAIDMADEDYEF
Summary of the method: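 Reactions stopped with loading buffer containing 0.5% SDS, bromophenol blue and 15% glycerol. Products run on a horizontal 0.8% agarose gel in 1× TAE at 4 V/cm for 40 min at room temperature. Gel stained with ethidium bromide and imaged.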

CNE-2 = experiment: Cytotoxicity against human CNE2 cells assessed as reduction in cell viability after 48 hrs by MTT assay; assay type: functional, cell-based; details: CNE-2, 48 h; summary of the method: as §3
HepG2 [7] = experiment: Cell cycle arrest in human HepG2 cells accumulation at S phase at 2.5 uM after 24 hrs by propidium iodide staining-based flow cytometric analysis (reference value: 45.44%); assay type: functional; summary of the method: as §2
A549 = experiment: Cytotoxicity against human A549 cells assessed as reduction in cell viability after 48 hrs by MTT assay; assay type: functional, cell-based; details: A549, 48 h; summary of the method: as §3
HepG2 [8] = experiment: Cell cycle arrest in human HepG2 cells accumulation at S phase at 5 uM after 24 hrs by propidium iodide staining-based flow cytometric analysis (reference value: 45.44%); assay type: functional; summary of the method: as §2

inhibition [6]	Compound	Activity (HepG2 [1]) [g]	Activity (Mus musculus)	T/C (HepG2 [2]) [%]	Activity (HepG2 [3]) [mm3]	Activity (HepG2 [4]) [%]	IC50 (HepG2 [5]) [µM]	IC50 (CNE-2) [µM]	Activity (HepG2 [7]) [%]	IC50 (A549) [µM]	Activity (HepG2 [8]) [%]
	CCc1c2c(nc3ccc(OC(=O)N4CCC(N5CCCCC5)CC4)cc13)-c1cc3c(c(=O)n1C2)COC(=O)[C@]3(O)CC [IRINOTECAN]	0.47	Toxic	35.08							
Active	OCCCC[C@@H]1[C@H]2CCCN3CCC[C@H](CN1Cc1cn(Cc4ccc(Br)cc4)c4ccccc14)[C@@H]23	0.61		55.99	737.04	55.77	3.1	3.5	60.68	22.1	64.17
